Measured values as given in ChEMBL document CHEMBL1806449, “A class of Trp-Trp-AA-OBzl: Synthesis, in vitro anti-proliferation/in vivo anti-tumor evaluation, intercalation-mechanism investigation and 3D QSAR analysis” (Eur J Med Chem, 2011).
Peptide text beside a SMILES is read from it. * marks the point of attachment. OBn = c1ccc(CO*)cc1

Experiments:
Mus musculus [1] = assay: Toxicity in ICR mouse xenografted with mouse S180 cells assessed as increase in spleen index at 8.9 umol/kg; format: organism-based, CCRF S-180; settings: in vivo
Procedure, shortened: (§1)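 S180-bearing male ICR mice (10–12 weeks; 1×10^7 cells s.c. right oxter; 12 per group), daily i.p. 8.9 µmol/kg for seven days starting 24 h after implantation; NS, cytarabine and doxorubicin controls; liver, brain, kidney weights, spleen index and body-weight gain recorded.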

Mus musculus [2] = assay: Acute toxicity in ICR mouse assessed as tremors at 500 mg/kg, ip administered qd for 7 days; format: organism-based; parameters: dose 500 mg/kg, route intraperitoneal; settings: in vivo, 168 h
Mus musculus [3] = assay: Toxicity in ICR mouse xenografted with mouse S180 cells assessed as effect on liver weight at 8.9 umol/kg; format: organism-based, CCRF S-180; settings: in vivo; procedure, shortened: as §1
Mus musculus [4] = assay: Toxicity in ICR mouse xenografted with mouse S180 cells assessed as effect on kidney weight at 8.9 umol/kg; format: organism-based, CCRF S-180; settings: in vivo; procedure, shortened: as §1
CCRF S-180 [5] = assay: Antitumor activity against mouse S180 cells xenografted in ICR mouse assessed as tumor growth inhibition at 8.9 umol/kg, ip administered 1 day after tumor inoculation qd for 7 days; format: functional; settings: CCRF S-180, ip, read-out: GI
Procedure, shortened: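 Male ICR mice 10–12 weeks; S180 from ascites serially transplanted weekly; 1×10^7 viable cells in 0.2 ml NS implanted s.c. at right oxter; 24 h later randomized (10 per group); daily i.p. 8.9, 0.89 or 0.089 µmol/kg/day in 0.2 ml NS, 7 days; NS and cytarabine controls; sacrificed 24 h after last dose; inhibition % = [1−(Tw/Cw)]×100.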

Mus musculus [6] = assay: Acute toxicity in ICR mouse assessed as supination at 500 mg/kg, ip administered qd for 7 days; format: organism-based; parameters: dose 500 mg/kg, route intraperitoneal; settings: in vivo, 168 h
Mus musculus [7] = assay: Acute toxicity in ICR mouse assessed as mortality at 500 mg/kg, ip administered qd for 7 days; format: organism-based; parameters: dose 500 mg/kg, route intraperitoneal; settings: in vivo, 168 h
B16 = assay: Antiproliferative activity against mouse B16 cells after 48 hrs by MTT assay; format: functional, cell-based; settings: B16, 48 h
Mus musculus [8] = assay: Acute toxicity in ICR mouse assessed as jumping at 500 mg/kg, ip administered qd for 7 days; format: organism-based; parameters: dose 500 mg/kg, route intraperitoneal; settings: in vivo, 168 h
Mus musculus [9] = assay: Acute toxicity in ICR mouse assessed as twitch at 500 mg/kg, ip administered qd for 7 days; format: organism-based; parameters: dose 500 mg/kg, route intraperitoneal; settings: in vivo, 168 h
Mus musculus [10] = assay: Acute toxicity in ICR mouse assessed as tetanus at 500 mg/kg, ip administered qd for 7 days; format: organism-based; parameters: dose 500 mg/kg, route intraperitoneal; settings: in vivo, 168 h
K562 = assay: Antiproliferative activity against human K562 cells after 48 hrs by MTT assay; format: functional, cell-based; settings: K562, 48 h
Mus musculus [11] = assay: Toxicity in ICR mouse xenografted with mouse S180 cells assessed as increase in body weight at 8.9 umol/kg; format: organism-based, CCRF S-180; settings: in vivo; procedure, shortened: as §1
H22 = assay: Antiproliferative activity against mouse H22 cells after 48 hrs by MTT assay; format: functional, cell-based; settings: H22, 48 h
HepG2 = assay: Antiproliferative activity against human HepG2 cells after 48 hrs by MTT assay; format: functional, cell-based; settings: HepG2, 48 h
Mus musculus [12] = assay: Toxicity in ICR mouse xenografted with mouse S180 cells assessed as effect on brain weight at 8.9 umol/kg; format: organism-based, CCRF S-180; settings: in vivo; procedure, shortened: as §1
Mus musculus [13] = assay: Acute toxicity in ICR mouse assessed as apparent changes in any organ at 500 mg/kg, ip administered qd for 7 days; format: organism-based; parameters: dose 500 mg/kg, route intraperitoneal; settings: in vivo, 168 h
CCRF S-180 [14] = assay: Antiproliferative activity against mouse S180 cells after 48 hrs by MTT assay; format: functional, cell-based; settings: CCRF S-180, 48 h
[15] = Acute toxicity in ip dosed ICR mouse assessed as lethal dose; format: organism-based; settings: in vivo
Procedure, shortened: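 Male ICR mice, 24 weeks old, got a single i.p. injection of 500 mg/kg in 0.2 ml NS (normal saline). They were watched for 7 days for neurotoxic behaviour (tremor, twitch, jumping, tetanus, supination) and for death.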

Structure (SMILES) | Activity (Mus musculus [1]) | Activity (Mus musculus [2]) | Activity (Mus musculus [3]) | Activity (Mus musculus [4]) | inhibition in vivo at 8.9 µmol/kg (CCRF S-180 [5]) | Activity (Mus musculus [6]) | Activity (Mus musculus [7]) | IC50 (B16) | Activity (Mus musculus [8]) | Activity (Mus musculus [9]) | Activity (Mus musculus [10]) | IC50 (K562) | Activity (Mus musculus [11]) | IC50 (H22) | IC50 (HepG2) | Activity (Mus musculus [12]) | Activity (Mus musculus [13]) | IC50 (CCRF S-180 [14]) | LD50 [15]
CSCC[C@H](NC(=O)[C@H](Cc1c[nH]c2ccccc12)NC(=O)[C@@H](N)Cc1c[nH]c2ccccc12)C(=O)OCc1ccccc1 (H-Trp-Trp-Met-OBn) | 7.69 | Non-toxic | 1.74 g | 0.16 g | 16.9% | Non-toxic | Non-toxic | 65.4 µM | Non-toxic | Non-toxic | Non-toxic | 41.6 µM | 8.93 g | 49.1 µM | 52.7 µM | 0.28 g | Non-toxic | 49.1 µM | > 500 mg/kg
C[C@@H](O)[C@H](NC(=O)[C@H](Cc1c[nH]c2ccccc12)NC(=O)[C@@H](N)Cc1c[nH]c2ccccc12)C(=O)OCc1ccccc1 (H-Trp-Trp-Thr-OBn) | 8.21 | Non-toxic | 1.81 g | 0.15 g | 61.2% | Non-toxic | Non-toxic | 16 µM | Non-toxic | Non-toxic | Non-toxic | 12 µM | 9.99 g | 14 µM | 13.7 µM | 0.3 g | Non-toxic | 11.8 µM | > 500 mg/kg
NC(=O)C[C@H](NC(=O)[C@H](Cc1c[nH]c2ccccc12)NC(=O)[C@@H](N)Cc1c[nH]c2ccccc12)C(=O)OCc1ccccc1 (H-Trp-Trp-Asn-OBn) | 7.81 | Non-toxic | 1.82 g | 0.16 g | 50.6% | Non-toxic | Non-toxic | 21.3 µM | Non-toxic | Non-toxic | Non-toxic | 16.3 µM | 9.96 g | 18.7 µM | 17.9 µM | 0.27 g | Non-toxic | 15.5 µM | > 500 mg/kg
N[C@@H](Cc1c[nH]c2ccccc12)C(=O)N[C@@H](Cc1c[nH]c2ccccc12)C(=O)NCC(=O)OCc1ccccc1 (H-Trp-Trp-Gly-OBn) | 8.11 | Non-toxic | 1.8 g | 0.16 g | 56.6% | Non-toxic | Non-toxic | 24.3 µM | Non-toxic | Non-toxic | Non-toxic | 16.2 µM | 9.77 g | 22.4 µM | 17.8 µM | 0.27 g | Non-toxic | 19.5 µM | > 500 mg/kg
NC(=O)CC[C@H](NC(=O)[C@H](Cc1c[nH]c2ccccc12)NC(=O)[C@@H](N)Cc1c[nH]c2ccccc12)C(=O)OCc1ccccc1 (H-Trp-Trp-Gln-OBn) | 7.96 | Non-toxic | 1.81 g | 0.16 g | 72% | Non-toxic | Non-toxic | 12 µM | Non-toxic | Non-toxic | Non-toxic | 8.86 µM | 9.89 g | 10.7 µM | 10.2 µM | 0.27 g | Non-toxic | 8.74 µM | > 500 mg/kg
C[C@H](NC(=O)[C@H](Cc1c[nH]c2ccccc12)NC(=O)[C@@H](N)Cc1c[nH]c2ccccc12)C(=O)OCc1ccccc1 (H-Trp-Trp-Ala-OBn) | 7.59 | Non-toxic | 1.77 g | 0.16 g | 50% | Non-toxic | Non-toxic | 23 µM | Non-toxic | Non-toxic | Non-toxic | 18.4 µM | 9.5 g | 20.8 µM | 20.1 µM | 0.27 g | Non-toxic | 18.5 µM | > 500 mg/kg
N[C@@H](Cc1c[nH]c2ccccc12)C(=O)N[C@@H](Cc1c[nH]c2ccccc12)C(=O)N1CCC[C@H]1C(=O)OCc1ccccc1 (H-Trp-Trp-Pro-OBn) | 8.01 | Non-toxic | 1.81 g | 0.15 g | 58% | Non-toxic | Non-toxic | 17.2 µM | Non-toxic | Non-toxic | Non-toxic | 12.9 µM | 10.24 g | 15.5 µM | 14.7 µM | 0.27 g | Non-toxic | 12.5 µM | > 500 mg/kg
N[C@@H](Cc1c[nH]c2ccccc12)C(=O)N[C@@H](Cc1c[nH]c2ccccc12)C(=O)N[C@@H](Cc1cnc[nH]1)C(=O)OCc1ccccc1 (H-Trp-Trp-His-OBn) | 8.34 | Non-toxic | 1.78 g | 0.16 g | 30.7% | Non-toxic | Non-toxic | 31.7 µM | Non-toxic | Non-toxic | Non-toxic | 25.3 µM | 10.04 g | 27 µM | 27.3 µM | 0.28 g | Non-toxic | 26.5 µM | > 500 mg/kg
N[C@@H](Cc1c[nH]c2ccccc12)C(=O)N[C@@H](Cc1c[nH]c2ccccc12)C(=O)N[C@@H](CCC(=O)O)C(=O)OCc1ccccc1 (H-Trp-Trp-Glu-OBn) | 7.92 | Non-toxic | 1.86 g | 0.17 g | 55.3% | Non-toxic | Non-toxic | 20.8 µM | Non-toxic | Non-toxic | Non-toxic | 11 µM | 9.94 g | 13.7 µM | 21 µM | 0.27 g | Non-toxic | 13.4 µM | > 500 mg/kg
